What all share (type): functional
Assay [1] concerns Escherichia coli. The experiment in a line: Antibacterial activity against Escherichia coli ATCC 25922 at 37 degC after 24 hrs by broth dilution method. The note with it: ATCC 25922, 24 h. The method, boiled down:
(§1)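 Broth dilution MIC. Nutrient broth held two-fold serial dilutions of compound and was inoculated with about 5 × 10⁵ c.f.u. of actively dividing bacteria. Cultures ran 24 h at 37 °C, with growth checked visually and spectrophotometrically. MIC was the lowest concentration arresting growth. Ciprofloxacin was the standard.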

Assay [2] concerns Talaromyces marneffei. The assay is described as follows: Antifungal activity against Penicillium marneffei at 35 degC after 48 hrs by broth dilution method. The method, boiled down:
(§2)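 Fungal MIC by broth dilution. Two-fold serial dilutions of compound in nutrient broth were inoculated with about 1.6 × 10⁴–6 × 10⁴ c.f.u./ml. Incubation was 48 h at 35 °C. MIC was the lowest concentration arresting fungal growth.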
A general note: Dilution methods test growth across graded concentrations, often in twofold steps.

Assay [3] relates to Staphylococcus aureus. The experiment in a line: Antibacterial activity against Staphylococcus aureus ATCC 25923 at 37 degC after 24 hrs by broth dilution method. The note with it: ATCC 25923, 24 h. The method, boiled down:
as §1

Assay [4] concerns Pseudomonas aeruginosa. The experiment in a line: Antibacterial activity against Pseudomonas aeruginosa ATCC 27853 at 35 degC after 18 to 24 hrs. In short, it runs like this:
(§3)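 Bactericidal endpoint (MBC) taken from the broth-dilution MIC tubes. 0.1 ml from each tube was spread on agar plates and c.f.u. counted after 18–24 h. MBC was the lowest concentration completely killing the bacteria.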

Assay [5] concerns Candida albicans. The experiment in a line: Antifungal activity against Candida albicans at 37 degC after 3 to 4 days by agar dilution method. In short, it runs like this: (§4)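 Agar well diffusion for fungi, compounds in DMSO. Sabouraud agar was adjusted to pH 5.7 and lawned with a saline spore suspension (a loopful in 3 ml). Plates were dried 1 h at 37 °C, then wells were punched. Incubation was 3–4 days at 37 °C, with controls in triplicate. Inhibition zones were measured against controls, with griseofulvin as standard.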
Background: In agar dilution, organisms are placed on agar that contains the substance at set levels.

In assay [6] the test system is Aspergillus fumigatus. The experiment in a line: Antifungal activity against Aspergillus fumigatus at 35 degC after 48 hrs. The method, boiled down: (§5)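 Fungicidal endpoint (MFC). 0.1 ml from each broth-dilution tube was spread on agar plates and c.f.u. counted after 48 h at 35 °C. MFC was the lowest concentration killing 99.9% of the inoculum.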
The subject of assay [7] is Pseudomonas aeruginosa. The experiment in a line: Antibacterial activity against Pseudomonas aeruginosa ATCC 27853 at 37 degC after 24 hrs by broth dilution method. The note with it: ATCC 27853, 24 h. The method, boiled down:
as §1

In assay [8] the test system is Staphylococcus aureus. The assay is described as follows: Antibacterial activity against Staphylococcus aureus ATCC 25923 at 35 degC after 18 to 24 hrs. In short, it runs like this:
as §3

Assay [9] deals with Candida albicans. The experiment in a line: Antifungal activity against Candida albicans at 35 degC after 48 hrs by broth dilution method. In short, it runs like this: as §2
The subject of assay [10] is Candida albicans. The assay is described as follows: Antifungal activity against Candida albicans at 35 degC after 48 hrs. The method, boiled down:
as §5

For assay [11], the system named is Trichophyton mentagrophytes. The experiment in a line: Antifungal activity against Trichophyton mentagrophytes at 35 degC after 48 hrs by broth dilution method. In short, it runs like this: as §2
Assay [12] deals with Klebsiella pneumoniae. The assay is described as follows: Antibacterial activity against Klebsiella pneumoniae ATCC 25922 at 37 degC after 24 hrs by broth dilution method. The conditions noted are these: recultured, in the assay text read “Klebsiella pneumoniae (recultured)” for “Klebsiella pneumoniae ATCC 25922”. In short, it runs like this: as §1
Assay [13] concerns Staphylococcus aureus. The assay is described as follows: Antibacterial activity against Staphylococcus aureus ATCC 25923 at 37 degC after 24 hrs by disc diffusion method. The method, boiled down: (§6)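 Disc diffusion on nutrient agar. Plates were spread with 1–2 × […] c.f.u./ml inoculum (0.5 McFarland). Sterile 6.25 mm filter-paper discs were soaked in a known concentration of compound and placed on the agar. Plates were inverted and incubated 24 h at 37 °C. Inhibition zones (mm) were read against solvent and growth controls, with ciprofloxacin as reference.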
In general terms: A growth-free zone around the sample is the usual read-out of agar diffusion tests.

For assay [14], the system named is Talaromyces marneffei. The experiment in a line: Antifungal activity against Penicillium marneffei at 35 degC after 48 hrs. In short, it runs like this: as §5
Assay [15] relates to Klebsiella pneumoniae. The assay is described as follows: Antibacterial activity against Klebsiella pneumoniae ATCC 25922 at 35 degC after 18 to 24 hrs. The note with it: recultured, in the assay text read “Klebsiella pneumoniae (recultured)” for “Klebsiella pneumoniae ATCC 25922”. In short, it runs like this:
as §3

In assay [16] the test system is Klebsiella pneumoniae. The assay is described as follows: Antibacterial activity against Klebsiella pneumoniae ATCC 25922 at 37 degC after 24 hrs by disc diffusion method. The method, boiled down:
as §6

The test system of assay [17] is Aspergillus fumigatus. The experiment in a line: Antifungal activity against Aspergillus fumigatus at 35 degC after 48 hrs by broth dilution method. In short, it runs like this:
as §2

In assay [18] the test system is Trichophyton mentagrophytes. The assay is described as follows: Antifungal activity against Trichophyton mentagrophytes at 35 degC after 48 hrs. The method, boiled down:
as §5

In assay [19] the test system is Trichophyton mentagrophytes. The assay is described as follows: Antifungal activity against Trichophyton mentagrophytes at 37 degC after 3 to 4 days by agar dilution method. The note with it: in the assay text read “agar diffusion method” for “agar dilution method”. The method, boiled down: as §4
The subject of assay [20] is Escherichia coli. The assay is described as follows: Antibacterial activity against Escherichia coli ATCC 25922 at 35 degC after 18 to 24 hrs. The method, boiled down: as §3
For assay [21], the system named is Talaromyces marneffei. The assay is described as follows: Antifungal activity against Penicillium marneffei at 37 degC after 3 to 4 days by agar […] method. The method, boiled down: as §4
The test system of assay [22] is Escherichia coli. The assay is described as follows: Antibacterial activity against Escherichia coli ATCC 25922 at 37 degC after 24 hrs by disc diffusion method. In short, it runs like this: as §6
Assay [23] has as its system Pseudomonas aeruginosa. The assay is described as follows: Antibacterial activity against Pseudomonas aeruginosa ATCC 27853 at 37 degC after 24 hrs by disc diffusion method. The method, boiled down:
as §6

The test system of assay [24] is Aspergillus fumigatus. The experiment in a line: Antifungal activity against Aspergillus fumigatus at 37 degC after 3 to 4 days by agar […] method. In short, it runs like this:
as §4

As a reminder, the MIC is the least concentration at which growth counts as inhibited. A high value points to weaker potency. A word on the MBC: it is the lowest tested concentration that kills the bacteria rather than only halting them. A high value points to less potent killing. Usually MFC stands for the lowest tested concentration that kills the fungus rather than only halting it.

In brackets after ≈: the same amount, converted by molar mass.

On to `Cc1ccc(OCc2nnc(-c3cc(F)c(Cl)cc3Cl)o2)cc1`, for which the minimal inhibitory concentration (MIC) in [1], in assay [2], in [3], in assay [7], in [9] and in assay [11] was 6.25 µg/mL (≈ 17.7 µM) in each case. Besides, the MIC in assay [12] amounted to 12.5 µg/mL (≈ 35.4 µM); in [17], 6.25 µg/mL (≈ 17.7 µM). Moreover, the minimal bactericidal concentration (MBC) in assay [4] is 12.5 µg/mL (≈ 35.4 µM); in assay [8] it was 12.5 µg/mL (≈ 35.4 µM); in assay [15], 25 µg/mL (≈ 70.8 µM); in assay [20] it was 6.25 µg/mL (≈ 17.7 µM). Besides, the “inhibition zone (IZ)” value in assay [5] came to 27 mm; in [13], 22 mm; in [16] it was 18 mm; in assay [19], 24 mm; in assay [21], 18 mm; in assay [22] it was 25 mm. Also, the “inhibition zone (IZ)” value was 32 mm in assay [23] and 26 mm in [24]. Moreover, the minimum fungicidal concentration (MFC) in [6] is 12.5 µg/mL (≈ 35.4 µM); in assay [10] it was 6.25 µg/mL (≈ 17.7 µM); in assay [14], 12.5 µg/mL (≈ 35.4 µM); in assay [18], 6.25 µg/mL (≈ 17.7 µM).

Consider `Cc1ccccc1OCc1nnc(-c2cc(F)c(Cl)cc2Cl)o1`, for which the MIC in assay [1] was 6.25 µg/mL (≈ 17.7 µM); in assay [2], 25 µg/mL (≈ 70.8 µM); in [3] it was 6.25 µg/mL (≈ 17.7 µM); in assay [7], 6.25 µg/mL (≈ 17.7 µM); in assay [9], 12.5 µg/mL (≈ 35.4 µM); in assay [11] it was > 100 µg/mL. The minimal inhibitory concentration (MIC) was 12.5 µg/mL (≈ 35.4 µM) in [12] and 25 µg/mL (≈ 70.8 µM) in assay [17]. Besides, the minimum bactericidal concentration (MBC) in assay [4] is 6.25 µg/mL (≈ 17.7 µM); in assay [8] it was 25 µg/mL (≈ 70.8 µM); in [15], 50 µg/mL (≈ 142 µM); in assay [20] it was 25 µg/mL (≈ 70.8 µM). Besides, the “inhibition zone (IZ)” value in assay [5] is given as 15 mm; in [13] it was 19 mm; in assay [16], 16 mm; in assay [21], 8 mm; in [22], 27 mm; in assay [23], 28 mm. Besides, the “inhibition zone (IZ)” value in [24] is 10 mm. Besides, the MFC in assay [6] was 100 µg/mL (≈ 283 µM); in [10], 25 µg/mL (≈ 70.8 µM); in assay [14], 100 µg/mL (≈ 283 µM); in assay [18], > 100 µg/mL. The Activity in [19] is >100 µg/mL.

Turning to `O=C(O)c1cn(C2CC2)c2cc(N3CCNCC3)c(F)cc2c1=O` [CIPROFLOXACIN], the minimal bactericidal concentration (MBC) in assay [4], in assay [8], in assay [15] and in assay [20] was 12.5 µg/mL (≈ 37.7 µM) in each case. Moreover, the minimum inhibitory concentration (MIC) in assay [12] is 12.5 µg/mL (≈ 37.7 µM). Moreover, the “inhibition zone (IZ)” value came to 22 mm in assay [13], 19 mm in assay [16], 27 mm in assay [22] and 32 mm in [23].

Turning to `COC1=CC(=O)C[C@@H](C)[C@]12Oc1c(Cl)c(OC)cc(OC)c1C2=O` [GRISEOFULVIN], the MIC in assay [2], in [9], in assay [11] and in assay [17] was 6.25 µg/mL (≈ 17.7 µM) in each case. The “inhibition zone (IZ)” value in assay [5] is given as 30 mm; in [19] it was 24 mm; in assay [21] it was 20 mm; in assay [24], 27 mm. In addition, the minimum fungicidal concentration (MFC) in assay [6], in assay [10], in [14] and in assay [18] was 12.5 µg/mL (≈ 35.4 µM) each time.

Source of the values: ChEMBL document CHEMBL1149771, “Antimicrobial studies of 2,4-dichloro-5-fluorophenyl containing oxadiazoles” (2008).
